Test results reported in ChEMBL document CHEMBL1121891, “Structure--activity relationship in cinnamamides. 3. Synthesis and anticonvulsant activity evaluation of some derivatives of (E)- and (Z)-m-(trifluoromethyl)cinnamamide” (J Med Chem, 1981).
Activity calls are given as the source filed them. The rule behind the calls is not given here.

Columns and labels:
Mus musculus [1] = assay: Compound was evaluated for loss of righting reflex after peroral administration; type: functional
Summary of the method: (§1)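 Irwin observational test in fasted male albino mice given oral suspensions in 0.5% methocel by gavage. Doses were 25, 50, 100, 200, 400 and 800 mg/kg, with signs checked up to 6 h. The value is the dose giving 50% of maximal effect, interpolated graphically from the log dose/peak effect curve.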

Mus musculus [2] = assay: Compound was evaluated for positional passivity after peroral administration; type: functional; summary of the method: as §1
Mus musculus [3] = assay: Compound was evaluated for anticonvulsant activity in mouse after peroral administration.; type: functional; conditions: po
Summary of the method: (§2)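 Male albino mice (Icem-CET, SPF Caw), 17–22 g, fasted 9 h; compounds suspended in 0.5% methocel and given by gavage at 0.2 mL/10 g. Antagonism of pentylenetetrazole seizures was scored in groups of 20 per dose, at four or five doses per compound. ED50 was derived by probit analysis with p = 0.05 fiducial limits. Inactives were tested at a single screening dose.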

Mus musculus [4] = assay: Locomotor activity reduction after peroral administration; type: functional; summary of the method: as §1
[5] = Lethal dose after peroral administration; type: toxicity, organism-based; conditions: mouse, in vivo, po
Mus musculus [6] = assay: Compound was evaluated for anticonvulsant activity in mouse after peroral administration; IA is Inactive at the screening dose; type: functional, organism-based; summary of the method: as §2
Mus musculus [7] = assay: Compound was evaluated for positional passivity after peroral administration; E denotes absent from 25-800 mg/Kg; type: functional, organism-based; summary of the method: as §1
Mus musculus [8] = assay: Compound was evaluated for minimum effective dose of clonic-type convulsions after peroral administration; E denotes absent from 25-800 mg/Kg; type: functional, organism-based
Summary of the method: (§3)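 Fasted male albino mice received oral suspensions in 0.5% methocel by gavage at 25–800 mg/kg during Irwin-type behavioral observation, followed up to 6 h. The value is the minimum effective dose producing clonic-type convulsions.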

Mus musculus [9] = assay: Compound was evaluated for tremors after peroral administration; E denotes absent from 25-800 mg/Kg; type: functional, organism-based; summary of the method: as §1
Mus musculus [10] = assay: Compound was evaluated for anticonvulsant activity in mouse after peroral administration; IA is inactive at screening dose; type: functional, organism-based; summary of the method: as §2
Mus musculus [11] = assay: Compound was evaluated for positional passivity after peroral administration; H denotes absent from 25-800 mg/Kg; type: functional, organism-based; summary of the method: as §1
Mus musculus [12] = assay: Compound was evaluated for anticonvulsant activity in mouse after peroral administration; Not checked; type: functional, organism-based
Mus musculus [13] = assay: Compound was evaluated for tremors after peroral administration; type: functional; summary of the method: as §1
Mus musculus [14] = assay: Compound was evaluated for minimum effective dose of clonic-type convulsions after peroral administration; type: functional; conditions: po, read-out: MED; summary of the method: as §3
Mus musculus [15] = assay: Compound was evaluated for anticonvulsant activity in mouse after peroral administration; inactive at screening dose 100 mg/kg; type: functional, organism-based; set-up: dose 100 mg/kg; summary of the method: as §2

Row | SMILES | Reflex (Mus musculus [1]) | Passivity (Mus musculus [2]) | ED50 (Mus musculus [3]) | Locomotor activity (Mus musculus [4]) | LD50 [5] | further results
1 | C/C(C(N)=O)=C(/C)c1ccc(Cl)cc1 | 150 mg/kg | 300 mg/kg | 20.9 mg/kg | 200 mg/kg | 550 mg/kg | 
2 | C/C(C(N)=O)=C(/C)c1cccc(C(F)(F)F)c1 | 25 mg/kg | 85 mg/kg |  | 100 mg/kg | 200 mg/kg | ED50 (Mus musculus [6]): inactive
3 | C/C(C(=O)NC1CC1)=C(/C)c1cccc(C(F)(F)F)c1 | 100 mg/kg | 180 mg/kg | 17.4 mg/kg | 80 mg/kg | 140 mg/kg | 
4 | C=CCNC(=O)/C(C)=C/c1ccccc1 | 150 mg/kg | 280 mg/kg | 53.8 mg/kg | 200 mg/kg | 600 mg/kg | 
5 | C/C(C(=O)NC1CC1)=C(\C)c1cccc(C(F)(F)F)c1 |  |  | 65.5 mg/kg | 800 mg/kg | > 800 mg/kg | Passivity (Mus musculus [7]): Absent; MED (Mus musculus [8]): Absent; Tremors (Mus musculus [9]): Absent
6 | C=CCNC(=O)/C(C)=C(\C)c1ccccc1 | 250 mg/kg | 300 mg/kg | 67 mg/kg | 130 mg/kg |  | 
7 | C/C(C(N)=O)=C(\C)c1ccccc1 |  | 800 mg/kg |  | 400 mg/kg | > 800 mg/kg | ED50 (Mus musculus [10]): inactive; MED (Mus musculus [8]): Absent; Tremors (Mus musculus [9]): Absent
8 | CCC1(c2ccccc2)C(=O)N=C([O-])NC1=O.[Na+] (stereo unspecified) [PHENOBARBITAL SODIUM] | 110 mg/kg | 180 mg/kg | 6.1 mg/kg | 180 mg/kg |  | 
9 | O=C(/C=C/c1cccc(C(F)(F)F)c1)NC1CC1 | 100 mg/kg | 400 mg/kg | 9.6 mg/kg | 100 mg/kg | 700 mg/kg | 
10 | C/C(C(=O)NC1CC1)=C(/C)c1ccccc1 | 150 mg/kg | 250 mg/kg | 55.9 mg/kg | 100 mg/kg | 500 mg/kg | 
11 | C=CCNC(=O)/C=C(\C)c1ccccc1 | 150 mg/kg | 250 mg/kg | 65.8 mg/kg | 150 mg/kg | 450 mg/kg | 
12 | C=CCNC(=O)/C=C/c1ccccc1 | 150 mg/kg | 280 mg/kg | 52.4 mg/kg | 150 mg/kg | 300 mg/kg | 
13 | C/C(=C\c1cccc(C(F)(F)F)c1)C(=O)NC1CC1 | 150 mg/kg | 400 mg/kg | 24.1 mg/kg | 120 mg/kg | 700 mg/kg | 
14 | C/C(=C\c1cccc(C(F)(F)F)c1)C(N)=O | 150 mg/kg | 250 mg/kg | 22.4 mg/kg | 50 mg/kg | 800 mg/kg | 
15 | C/C(C(=O)NC1CC1)=C(\C)c1ccc(Br)cc1 |  | 450 mg/kg | 52.4 mg/kg | 300 mg/kg | 600 mg/kg | MED (Mus musculus [8]): Absent; Tremors (Mus musculus [9]): Absent
16 | C=CCNC(=O)/C(C)=C(\C)c1ccc(Cl)cc1 | 70 mg/kg | 90 mg/kg | 18.6 mg/kg | 70 mg/kg | 300 mg/kg | 
17 | O=C1NC(=O)C(c2ccccc2)(c2ccccc2)N1 [PHENYTOIN] | 250 mg/kg |  | 9.11 mg/kg | 150 mg/kg |  | Passivity (Mus musculus [11]): inactive
18 | C=CCNC(=O)/C(C)=C(\C)c1cccc(C(F)(F)F)c1 | 140 mg/kg | 350 mg/kg |  | 150 mg/kg | 400 mg/kg | ED50 (Mus musculus [12]): Not checked
19 | C/C(C(=O)NC1CC1)=C(/C)c1ccc(Cl)cc1 | 150 mg/kg | >800 mg/kg | 11.4 mg/kg | 350 mg/kg | 300 mg/kg | 
20 | C#CCNC(=O)/C(C)=C(\C)c1ccc(Cl)cc1 | 200 mg/kg | 400 mg/kg | 10.6 mg/kg | 60 mg/kg |  | 
21 | NC(=O)/C=C/c1cccc(C(F)(F)F)c1 | 70 mg/kg | 200 mg/kg | 23.2 mg/kg | 70 mg/kg | 600 mg/kg | 
22 | C#CCNC(=O)/C(C)=C(\C)c1cccc(C(F)(F)F)c1 | 110 mg/kg | 180 mg/kg | 25.1 mg/kg | 80 mg/kg | 170 mg/kg | 
23 | C/C(C(N)=O)=C(\C)c1cccc(C(F)(F)F)c1 |  | 250 mg/kg | 32.2 mg/kg | 180 mg/kg | 600 mg/kg | MED (Mus musculus [8]): Absent; Tremors (Mus musculus [9]): Absent
24 | C/C(C(=O)NC1CC1)=C(\C)c1ccccc1 |  |  |  | 400 mg/kg | 600 mg/kg | Reflex (Mus musculus [13]): 300 mg/kg; minimal effective dose (Mus musculus [14]): 400 mg/kg; Passivity (Mus musculus [7]): Absent; ED50 (Mus musculus [15]): inactive
25 | C/C(C(=O)NC1CC1)=C(\C)c1ccc(Cl)cc1 |  |  | 36.3 mg/kg | 170 mg/kg |  | Reflex (Mus musculus [13]): 600 mg/kg; Passivity (Mus musculus [7]): Absent; MED (Mus musculus [8]): Absent
